Measurements taken from ChEMBL document CHEMBL1128257, “Chemically stable N-methyl-4-(alkylthio)cyclophosphamide derivatives as prodrugs of 4-hydroxycyclophosphamide” (J Med Chem, 1995).

Experiments:
RPMI-8226 [1] = assay: cytotoxicity against leukemia subpanel (RPMI-8226); Experiment 1; type: functional; conditions: Homo sapiens
In short: (§1)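 NCI 60 human tumour cell line screen. Compound dissolved in DMSO and tested at five concentrations (10^-4–10^-8 M). Growth followed over time as percent growth, with zero-time population set to zero. Value is log10 GI50, the log molar concentration giving 50% growth inhibition. Experiment 1 and Experiment 2 are separate runs.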

MOLT-4 [2] = assay: cytotoxicity against leukemia subpanel (MOLT-4); Experiment 1; type: functional; conditions: Homo sapiens; in short: as §1
CCRF-CEM [3] = assay: cytotoxicity against leukemia subpanel (CCRF-CEM); Experiment 1; type: functional; conditions: Homo sapiens; in short: as §1
Mus musculus [4] = assay: Percentage increased life span against L1210 leukemia cells in mice;(1.08 mmol/kg dosage); type: functional
In short: (§2)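 CDF1 mice (17–18 g) inoculated with L1210 lymphoid leukaemia cells per NIH protocol 1.100. A single 1.08 mmol/kg dose was given 24 h after inoculation. %ILS = (treated/control − 1) × 100 on survival times, with vehicle-treated mice as controls. Survivors beyond 30 days were counted separately.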

DMS-114 [5] = assay: cytotoxicity against small cell lung cancer subpanel (DMS 114); Experiment 2; type: functional; conditions: Homo sapiens; in short: as §1
SR [6] = assay: cytotoxicity against leukemia subpanel (SR); Experiment 2; type: functional; conditions: Homo sapiens; in short: as §1
RPMI-8226 [7] = assay: cytotoxicity against leukemia subpanel (RPMI-8226); Experiment 2; type: functional; conditions: Homo sapiens; in short: as §1
CCRF-CEM [8] = assay: cytotoxicity against leukemia subpanel (CCRF-CEM); Experiment 2; type: functional; conditions: Homo sapiens; in short: as §1
MOLT-4 [9] = assay: cytotoxicity against leukemia subpanel (MOLT-4); Experiment 2; type: functional; conditions: Homo sapiens; in short: as §1
HL-60 [10] = assay: cytotoxicity against leukemia subpanel (HL-60 (TB)); Experiment 2; type: functional; conditions: Homo sapiens; in short: as §1
K562 [11] = assay: cytotoxicity against leukemia subpanel (K562); Experiment 2; type: functional; conditions: Homo sapiens; in short: as §1
[12] = MGDH represents the selectivity or relative sensitivity of the tumor cell panel to the drug.; Experiment 2; type: functional
In short: (§3)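 NCI 60-line screen, DMSO solutions at five concentrations (10^-4–10^-8 M). Log10 GI50 was found per line. MG MID is the calculated mean over all panels. Sensitivity is expressed as the log-scale difference of a line or subpanel from that mean. Experiment 1 and Experiment 2 are separate runs.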

DMS-114 [13] = assay: cytotoxicity against small cell lung cancer subpanel (DMS 114); Experiment 1; type: functional; conditions: Homo sapiens; in short: as §1
DMS-273 [14] = assay: cytotoxicity against small cell lung cancer subpanel (DMS 273); Experiment 1; type: functional; conditions: Homo sapiens; in short: as §1
HL-60 [15] = assay: cytotoxicity against leukemia subpanel (HL-60 (TB)); Experiment 1; type: functional; conditions: Homo sapiens; in short: as §1
[16] = MGDH represents the selectivity or relative sensitivity of the tumor cell panel to the drug.; Experiment 1; type: functional; in short: as §3
K562 [17] = assay: cytotoxicity against leukemia subpanel (K562); Experiment 1; type: functional; conditions: Homo sapiens; in short: as §1
SR [18] = assay: cytotoxicity against leukemia subpanel (SR); Experiment 1; type: functional; conditions: Homo sapiens; in short: as §1
DMS-273 [19] = assay: cytotoxicity against small cell lung cancer subpanel (DMS 273); Experiment 2; type: functional; conditions: Homo sapiens; in short: as §1
Mus musculus [20] = assay: Percentage increased life span against L1210 leukemia cells in mice (1.08 mmol/kg dosage); Toxic; type: toxicity, organism-based; in short: as §2

Structure (SMILES)	GI50 (RPMI-8226 [1]) [nM]	GI50 (MOLT-4 [2]) [nM]	GI50 (CCRF-CEM [3]) [nM]	ILS (Mus musculus [4]) [%]	GI50 (DMS-114 [5]) [nM]	GI50 (SR [6]) [nM]	GI50 (RPMI-8226 [7]) [nM]	GI50 (CCRF-CEM [8]) [nM]	GI50 (MOLT-4 [9]) [nM]	GI50 (HL-60 [10]) [nM]	GI50 (K562 [11]) [nM]	MGDH GI50 [12]	GI50 (DMS-114 [13]) [nM]	GI50 (DMS-273 [14]) [nM]	GI50 (HL-60 [15]) [nM]	MGDH GI50 [16]	GI50 (K562 [17]) [nM]	GI50 (SR [18]) [nM]	GI50 (DMS-273 [19]) [nM]	ILS (Mus musculus [20])
CCN(CC)C(=S)SC1CCOP(=O)(N(CCCl)CCCl)N1C (stereo unspecified)	331	49	31.6	>92	209	389	398	39.8	69.2	288	87.1	87.78	170	120	31.6	69.72	52.5	37.1	380	–
CN1C(OO)CCOP1(=O)N(CCCl)CCCl (stereo unspecified)	–	–	–	–	–	–	–	–	–	–	–	–	–	–	–	–	–	–	–	Toxic
O=P1(N(CCCl)CCCl)NCCCO1 (stereo unspecified) [CYCLOPHOSPHAMIDE ANHYDROUS]	–	–	–	>187	–	–	–	–	–	–	–	–	–	–	–	–	–	–	–	–
